Published values pooled from the literature.
Compare with care: the assays were run in different laboratories.
Cell line: A549
Read-out: cell growth or viability

| SMILES | technique | concentration | time | measurement | value |
| --- | --- | --- | --- | --- | --- |
| O=C(O)CCCCC#CCCCCCCCCCc1ccccc1 | MTS |  | 24 h | IC50 | 18 µM |
| Nc1nc(N)c2nc(CNc3ccc(C(=O)NCCc4ccccc4)cc3)cnc2n1 | ATP luminescence |  |  | GI50 | 38.8 µM |
| O=C1OC2(c3ccccc31)c1ccc(O)c(I)c1Oc1c2ccc(O)c1I | CCK-8 |  | 48 h | CC50 | > 200 µM |
| Nc1nc(N)c2nc(CNc3ccc(C(=O)c4ccccc4)cc3)cnc2n1 | ATP luminescence |  |  | GI50 | 13.7 µM |
| O=C1OC2(c3ccccc31)c1ccc(O)c(Cl)c1Oc1c2ccc(O)c1Cl | CCK-8 |  | 48 h | CC50 | > 200 µM |
| CC(=O)O[C@H]1C(=O)[C@@]2(C)[C@H]([C@H](OC(=O)c3ccccc3)[C@]3(O)C[C@H](OC(=O)[C@H](O)[C@@H](NC(=O)c4ccccc4)c4ccccc4)C(C)=C1C3(C)C)[C@]1(OC(C)=O)CO[C@@H]1C[C@@H]2O | MTT |  | 48 h | IC50 | 0.45 µM |
| COc1cccc2c1C(=O)c1c(O)c3c(c(O)c1C2=O)C[C@@](O)(C(=O)CO)C[C@@H]3O[C@H]1C[C@H](N)[C@H](O)[C@H](C)O1 | MTT |  | 48 h | IC50 | 1.4 µM |
| CCOC(=O)C1CCN(C(=O)c2ccc(N(CC)Cc3cnc4nc(N)nc(N)c4n3)cc2)CC1 | ATP luminescence |  |  | GI50 | 4.38 µM |
| C=C(C)[C@H](CC=C(C)C)Cc1c(O)cc(O)c2c1O[C@H](c1ccc(O)cc1O)CC2=O | MTT |  | 48 h | IC50 | 18.1 µM |
| O=C(O)CCCCC#CCCCC1CCCCC1 | MTS |  | 24 h | IC50 | 40 µM |
| C=C(C)C(CC=C(C)C)Cc1c(O)cc(OC)c2c1O[C@H](c1ccc(O)cc1O)CC2=O (single isomer, unassigned; (-)) | MTT |  |  | IC50 | 50.5 µM |
| O=C1OC2(c3ccc(O)cc3Oc3cc(O)ccc32)c2ccccc21 | CCK-8 |  | 48 h | CC50 | > 200 µM |
| C=C(C)C(O)Cc1c(O)c(CC=C(C)C)c2occ(-c3ccc(O)cc3)c(=O)c2c1O (stereo not drawn) | MTT | 100 µg/mL |  | viability | 91.6% |
| CCCCCCCCCCCCCCCC(=O)O | MTS |  | 24 h | IC50 | 145 µM |
| O=C1OC2(c3ccccc31)c1cc(Br)c(O)c(Br)c1Oc1c2cc(Br)c(O)c1Br | CCK-8 |  | 48 h | CC50 | > 200 µM |
